According to ChEMBL document CHEMBL4011643, “Triaryl Benzimidazoles as a New Class of Antibacterial Agents against Resistant Pathogenic Microorganisms” (J Med Chem, 2017):
Values after ≈ are worked out from the molar mass of the structure shown. Active and inactive are the calls of the source.

Columns and labels:
Pseudomonas aeruginosa [1] = experiment: Antibacterial activity against Pseudomonas aeruginosa PAO1 after 20 hrs in the presence of PMBN by broth microdilution method; assay type: functional; conditions: PAO1, 20 h
Outline: (§1)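 Broth microdilution in Tryptic Soy Broth, done in triplicate. Growth was read as OD600 after 20 h. MIC is the lowest drug concentration giving OD600 below 0.1.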

Acinetobacter baumannii [2] = experiment: Ratio of MIC for Acinetobacter baumannii ATCC 17978 in absence of PMBN to MIC for Acinetobacter baumannii ATCC 17978 in presence of PMBN; assay type: functional
Outline: (§2)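 Fold change: MIC without divided by MIC with 30 μg/mL PMBN. Both MICs were by TSB broth microdilution, with an OD600 <0.1 cutoff at 20 h.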

Klebsiella pneumoniae [3] = experiment: Antibacterial activity against Klebsiella pneumoniae NCTC 13368 after 20 hrs by broth microdilution method; assay type: functional; conditions: NCTC 13368, 20 h; outline: as §1
Klebsiella pneumoniae [4] = experiment: Antibacterial activity against Klebsiella pneumoniae M6 after 20 hrs in the presence of Pa-beta-N and magnesium ions by broth microdilution method; assay type: functional; conditions: M6, 20 h; outline: as §1
Enterococcus faecalis [5] = experiment: Antibacterial activity against vancomycin-sensitive Enterococcus faecalis NCTC 775 after 20 hrs by broth microdilution method; assay type: functional; conditions: NCTC 775, 20 h; outline: as §1
Pseudomonas aeruginosa [6] = experiment: Ratio of MIC for Pseudomonas aeruginosa PAO1 in absence of PMBN to MIC for Pseudomonas aeruginosa PAO1 in presence of PMBN; assay type: functional; outline: as §2
Klebsiella pneumoniae [7] = experiment: Ratio of MIC for Klebsiella pneumoniae NCTC 13368 in absence of Pa-beta-N to MIC for Klebsiella pneumoniae NCTC 13368 in presence of Pa-beta-N; assay type: functional
Outline: (§3)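 Both MICs were by TSB broth microdilution, with an OD600 <0.1 cutoff at 20 h.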

Pseudomonas aeruginosa [8] = experiment: Ratio of MIC for Pseudomonas aeruginosa NCTC 13437 in absence of PMBN to MIC for Pseudomonas aeruginosa NCTC 13437 in presence of PMBN; assay type: functional; outline: as §2
Klebsiella pneumoniae [9] = experiment: Antibacterial activity against Klebsiella pneumoniae NCTC 13368 after 20 hrs in the presence of PMBN by broth microdilution method; assay type: functional; conditions: NCTC 13368, 20 h; outline: as §1
Klebsiella pneumoniae [10] = experiment: Antibacterial activity against Klebsiella pneumoniae NCTC 13368 after 20 hrs in the presence of Pa-beta-N and magnesium ions by broth microdilution method; assay type: functional; conditions: NCTC 13368, 20 h; outline: as §1
Staphylococcus aureus [11] = experiment: Bactericidal activity against methicillin-resistant Staphylococcus aureus EMRSA-15 assessed as time required to kill bacteria by >6 log10CFU/ml at 4 times MIC by Miles Misra dilution method; assay type: functional
Outline: (§4)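 Flasks of TSB inoculated at ~10^6 cfu/mL, compound added at 4 × MIC, shaken at 200 rpm and 37 °C. Samples taken at 1, 2, 4, 6 and 24 h and plated by Miles Misra dilution for CFU/mL. Bactericidal means a loss of >3 log CFU/mL. Three independent repeats, error bars SD.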

[12] = Cytotoxicity against human HeLa cells assessed as cell viability at 25 uM after 24 hrs by MTT assay; assay type: cell-based; conditions: read-out: Activity
Outline: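 HeLa cells, 10000 per well, were grown at 37 °C in 5% CO2 and allowed to settle for 24 h. Compound was then added in triplicate for 24 h of continuous exposure. Viability was read by MTT colorimetry, with absorbance at 570 nm.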

Pseudomonas aeruginosa [13] = experiment: Ratio of MIC for Pseudomonas aeruginosa NCTC 13437 in absence of Pa-beta-N to MIC for Pseudomonas aeruginosa NCTC 13437 in presence of Pa-beta-N; assay type: functional; outline: as §3
Acinetobacter baumannii [14] = experiment: Antibacterial activity against Acinetobacter baumannii ATCC 17978 after 20 hrs in the presence of PMBN by broth microdilution method; assay type: functional; conditions: ATCC 17978, 20 h; outline: as §1
Enterococcus faecalis [15] = experiment: Bactericidal activity against vancomycin-resistant Enterococcus faecalis NCTC 12201 assessed as time required to kill bacteria by >6 log10CFU/ml at 4 times MIC by Miles Misra dilution method; assay type: functional; outline: as §4
Klebsiella pneumoniae [16] = experiment: Ratio of MIC for Klebsiella pneumoniae M6 in absence of PMBN to MIC for Klebsiella pneumoniae M6 in presence of PMBN; assay type: functional; outline: as §2
Klebsiella pneumoniae [17] = experiment: Ratio of MIC for Klebsiella pneumoniae M6 in absence of Pa-beta-N to MIC for Klebsiella pneumoniae M6 in presence of Pa-beta-N; assay type: functional; outline: as §3
Acinetobacter baumannii [18] = experiment: Ratio of MIC for Acinetobacter baumannii AYE in absence of PMBN to MIC for Acinetobacter baumannii AYE in presence of PMBN; assay type: functional; outline: as §2
Pseudomonas aeruginosa [19] = experiment: Antibacterial activity against Pseudomonas aeruginosa NCTC 13437 after 20 hrs in the presence of PMBN by broth microdilution method; assay type: functional; conditions: NCTC 13437, 20 h; outline: as §1
Acinetobacter baumannii [20] = experiment: Ratio of MIC for Acinetobacter baumannii AYE in absence of Pa-beta-N to MIC for Acinetobacter baumannii AYE in presence of Pa-beta-N; assay type: functional; outline: as §3
Enterococcus faecalis [21] = experiment: Bactericidal activity against vancomycin-resistant Enterococcus faecalis NCTC 12201 at 4 times MIC after 10 hrs by Miles Misra dilution method; assay type: functional
Pseudomonas aeruginosa [22] = experiment: Antibacterial activity against Pseudomonas aeruginosa PAO1 after 20 hrs in the presence of Pa-beta-N and magnesium ions by broth microdilution method; assay type: functional; conditions: PAO1, 20 h; outline: as §1
Staphylococcus aureus [23] = experiment: Antibacterial activity against methicillin-sensitive Staphylococcus aureus ATCC 9144 after 20 hrs by broth microdilution method; assay type: functional; conditions: ATCC 9144, 20 h; outline: as §1
[24] = Stabilization of FAM/TAMRA-labeled AT-rich DNA duplex (unknown origin) assessed as change in melting temperature at 5 uM by FRET-based assay
Outline: (§5)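 FRET melting of a FAM/TAMRA-labelled AT-rich oligonucleotide, 400 nM working solution in 50 mM potassium, 50 mM cacodylate, pH 7.4. DNA was annealed at 85 °C for 6 min, then held at 25 °C for 5 h, and mixed 1:1 with sample. Fluorescence was read every 0.5 °C from 30 to 100 °C, with a 30 s hold per step. ΔTm is measured against the blank, in triplicate.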

Klebsiella pneumoniae [25] = experiment: Antibacterial activity against Klebsiella pneumoniae M6 after 20 hrs by broth microdilution method; assay type: functional; conditions: M6, 20 h; outline: as §1
[26] = Stabilization of FAM/TAMRA-labeled AT-rich DNA duplex (unknown origin) assessed as change in melting temperature at 1 uM by FRET-based assay; outline: as §5
Enterococcus faecium = experiment: Antibacterial activity against vancomycin-resistant Enterococcus faecium NCTC 12204 after 20 hrs by broth microdilution method; assay type: functional; conditions: NCTC 12204, 20 h
Outline: (§6)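 Broth microdilution in Tryptic Soy Broth; growth read as OD600 after 20 h. MIC taken as the lowest drug concentration giving OD600 below 0.1. Run in triplicate.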

Staphylococcus aureus [27] = experiment: Bactericidal activity against methicillin-resistant Staphylococcus aureus EMRSA-15 at 4 times MIC after 10 hrs by Miles Misra dilution method; assay type: functional
Klebsiella pneumoniae [28] = experiment: Antibacterial activity against Klebsiella pneumoniae M6 after 20 hrs in the presence of PMBN by broth microdilution method; assay type: functional; conditions: M6, 20 h; outline: as §1
Staphylococcus aureus [29] = experiment: Antibacterial activity against methicillin-resistant Staphylococcus aureus EMRSA-15 after 20 hrs by broth microdilution method; assay type: functional; conditions: EMRSA-15, 20 h; outline: as §6
Acinetobacter baumannii [30] = experiment: Ratio of MIC for Acinetobacter baumannii ATCC 17978 in absence of Pa-beta-N to MIC for Acinetobacter baumannii ATCC 17978 in presence of Pa-beta-N; assay type: functional; outline: as §3
Enterococcus faecalis [31] = experiment: Antibacterial activity against vancomycin-resistant Enterococcus faecalis NCTC 12201 after 20 hrs by broth microdilution method; assay type: functional; conditions: NCTC 12201, 20 h; outline: as §6
Klebsiella pneumoniae [32] = experiment: Ratio of MIC for Klebsiella pneumoniae NCTC 13368 in absence of PMBN to MIC for Klebsiella pneumoniae NCTC 13368 in presence of PMBN; assay type: functional; outline: as §2
Pseudomonas aeruginosa [33] = experiment: Antibacterial activity against Pseudomonas aeruginosa NCTC 13437 after 20 hrs in the presence of Pa-beta-N and magnesium ions by broth microdilution method; assay type: functional; conditions: NCTC 13437, 20 h; outline: as §1
Acinetobacter baumannii [34] = experiment: Antibacterial activity against Acinetobacter baumannii ATCC 17978 after 20 hrs by broth microdilution method; assay type: functional; conditions: ATCC 17978, 20 h; outline: as §1
Acinetobacter baumannii [35] = experiment: Antibacterial activity against Acinetobacter baumannii AYE after 20 hrs in the presence of PMBN by broth microdilution method; assay type: functional; outline: as §1
Acinetobacter baumannii [36] = experiment: Antibacterial activity against Acinetobacter baumannii AYE after 20 hrs in the presence of Pa-beta-N and magnesium ions by broth microdilution method; assay type: functional; outline: as §1
Acinetobacter baumannii [37] = experiment: Antibacterial activity against Acinetobacter baumannii ATCC 17978 after 20 hrs in the presence of Pa-beta-N and magnesium ions by broth microdilution method; assay type: functional; conditions: ATCC 17978, 20 h; outline: as §1
Acinetobacter baumannii [38] = experiment: Antibacterial activity against Acinetobacter baumannii AYE after 20 hrs by broth microdilution method; assay type: functional; outline: as §1
Pseudomonas aeruginosa [39] = experiment: Antibacterial activity against Pseudomonas aeruginosa NCTC 13437 after 20 hrs by broth microdilution method; assay type: functional; conditions: NCTC 13437, 20 h; outline: as §1
Pseudomonas aeruginosa [40] = experiment: Antibacterial activity against Pseudomonas aeruginosa PAO1 after 20 hrs by broth microdilution method; assay type: functional; conditions: PAO1, 20 h; outline: as §1
Staphylococcus aureus [41] = experiment: Antibacterial activity against methicillin-resistant Staphylococcus aureus MRSA252 after 20 hrs by broth microdilution method; assay type: functional; conditions: MRSA252, 20 h; outline: as §6

Compound: Cc1nc2ccc(C(=O)Nc3cccc(-c4ccc(-n5c(C)nc6cc(C(=O)NCCCCN(C)C)ccc65)nc4)c3)cc2[nH]1
- MIC (Pseudomonas aeruginosa [1]): 16 µg/mL
- Ratio (Acinetobacter baumannii [2]): 2
- MIC (Klebsiella pneumoniae [3]): > 32 µg/mL
- MIC (Klebsiella pneumoniae [4]): 16 µg/mL
- MIC (Enterococcus faecalis [5]): 0.5 µg/mL (≈ 0.832 µM)
- Ratio (Pseudomonas aeruginosa [6]): >16
- Ratio (Klebsiella pneumoniae [7]): 2 - 4
- Ratio (Pseudomonas aeruginosa [8]): >16
- MIC (Klebsiella pneumoniae [9]): 32 µg/mL
- MIC (Klebsiella pneumoniae [10]): 32 µg/mL
- Time (Staphylococcus aureus [11]): 2 h
- viability at 24 h, 25 µM [12]: > 98%
- Ratio (Pseudomonas aeruginosa [13]): 2 - 4
- MIC (Acinetobacter baumannii [14]): 8 µg/mL
- Time (Enterococcus faecalis [15]): 2 h
- Ratio (Klebsiella pneumoniae [16]): 4
- Ratio (Klebsiella pneumoniae [17]): >=4
- Ratio (Acinetobacter baumannii [18]): 2
- MIC (Pseudomonas aeruginosa [19]): 16 µg/mL
- Ratio (Acinetobacter baumannii [20]): 2 - 4
- Activity (Enterococcus faecalis [21]): inactive
- MIC (Pseudomonas aeruginosa [22]): > 32 µg/mL
- MIC (Staphylococcus aureus [23]): 0.5 µg/mL (≈ 0.832 µM)
- deltaTm [24]: 0.6 °C
- MIC (Klebsiella pneumoniae [25]): > 32 µg/mL
- deltaTm [26]: 0.3 °C
- MIC (Enterococcus faecium): ≤ 0.125 µg/mL
- Activity (Staphylococcus aureus [27]): inactive
- MIC (Klebsiella pneumoniae [28]): 16 µg/mL
- MIC (Staphylococcus aureus [29]): 1 µg/mL (≈ 1.66 µM)
- Ratio (Acinetobacter baumannii [30]): 2 - 4
- MIC (Enterococcus faecalis [31]): 0.25 µg/mL (≈ 0.416 µM)
- Ratio (Klebsiella pneumoniae [32]): 4
- MIC (Pseudomonas aeruginosa [33]): > 32 µg/mL
- MIC (Acinetobacter baumannii [34]): > 32 µg/mL
- MIC (Acinetobacter baumannii [35]): 8 µg/mL
- MIC (Acinetobacter baumannii [36]): 16 µg/mL
- MIC (Acinetobacter baumannii [37]): 8 µg/mL
- MIC (Acinetobacter baumannii [38]): > 32 µg/mL
- MIC (Pseudomonas aeruginosa [39]): > 32 µg/mL
- MIC (Pseudomonas aeruginosa [40]): > 32 µg/mL
- MIC (Staphylococcus aureus [41]): 2 µg/mL (≈ 3.33 µM)
